# Data: PMC9534497 (Science Advances, 2022)
# Residue numbers refer to the chain shown, from its start. Names may count otherwise.
# B1: DnaA(D118Q): DnaA mutant, Asp^118 in the linker domain substituted with Gln (protein)
# chain: MSLSLWQQCLARLQDELPATEFSMWIRPLQAELSDNTLALYAPNRFVLDWVRDKYLNNINGLLTSFCGADAPQLRFEVGTKPVTQTPQAAVTSNVAAPAQVAQTQPQRAAPSTRSGWQNVPAPAEPTYRSNVNVKHTFDNFVEGKSNQLARAAARQVADNPGGAYNPLFLYGGTGLGKTHLLHAVGNGIMARKPNAKVVYMHSERFVQDMVKALQNNAIEEFKRYYRSVDALLIDDIQFFANKERSQEEFFHTFNALLEGNQQIILTSDRYPKEINGVEDRLKSRFGWGLTVAIEPPELETRVAILMKKADENDIRLPGEVAFFIAKRLRSNVRELEGALNRVIANANFTGRAITIDFVREALRDLLALQEKLVTIDNIQKTVAEYYKIKVADLLSKRRSRSVARPRQMAMALAKELTNHSLPEIGDAFGGRDHTTVLHACRKIEQLREESHDIKEDFSNLIRTLSS
# modifications: left off: His10, N-terminal, state not stated
# B2: DnaA(WT): wild-type E. coli chromosomal replication initiator protein DnaA, purified 10× histidine-tagged (protein)
# chain: B1 chain with Q118D
# modifications: left off: His10, N-terminal, state not stated
# B3: DnaA(D118A) (protein, UniProt P03004 1-467, looked up, variant D118A)
# Chromosomal replication …: B1 chain with Q118A
# B4: DnaA(A184V): control DnaA mutant defective in ATP binding, changed residue within nucleotide-binding pocket of domain III (protein, UniProt P03004 1-467, looked up, variant A184V)
# Chromosomal replication …: B1 chain with Q118D, A184V
# B5: Apo-DnaA: DnaA protein without bound nucleotide, ground or inactive state (protein, UniProt P03004 1-467, looked up)
# Chromosomal replication …: B1 chain with Q118D
# modifications: nucleotide-free
# B6: mutant DnaA protein where Asp^118 is substituted with Gly: DnaA mutant, Asp^118 substituted with Gly (protein, UniProt P03004 1-467, looked up, variant D118G)
# Chromosomal replication …: B1 chain with Q118G
# B7: DnaA(L366K): DnaA with substitution L366K in the AAA+ membrane-binding region (protein, UniProt P03004 1-467, looked up, variant L366K)
# Chromosomal replication …: B1 chain with Q118D, L366K
# Legend:
# E. coli EH3827 = test: In vivo replication assay, poriC transformation of ∆dnaA cells; assay type: cell-based; conditions: 0.1 or 0.2% arabinose, versus DnaA WT
# [1] = DTSSP cross-linking for higher-oligomer forms of DnaA; assay type: biochemical, E. coli; conditions: ATP form treated with DTSSP
# [2] = system: E. coli CM742 (dnaA46ts) carrying pRD (seqA); test: Growth of dnaA46ts cells with SeqA-expressing plasmid pRD; assay type: cell-based; conditions: 30°C, IPTG 50 μM (SeqA expressed), no arabinose, 0.2% arabinose or 0.2% glucose
# Method in brief: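 Cells carrying the IPTG-inducible seqA plasmid were made competent on LB-agar with tetracycline and 50 μM IPTG. They were transformed with pBAD-based dnaA plasmids and selected at 30°C on tetracycline (12.5 μg/ml) plus ampicillin (100 μg/ml). Single colonies were grown in LB to OD600 ~0.1. Equal OD units were replica-plated with no sugar, 0.2% arabinose or 0.2% glucose.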
# E. coli CM742 (dnaA46ts) = test: Flow cytometry, total DNA content per cell; assay type: cell-based; conditions: 30°C, 0.2% arabinose, rifampicin and cephalexin 2.5 hours
# Method in brief: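 Host is dnaA46ts E. coli transformed with pBAD-derived plasmids carrying wild-type or mutant dnaA under an arabinose promoter. Overnight LB cultures with antibiotics were diluted to OD600 ~0.005 and grown 45 min. Each culture was split: one half got 0.2% arabinose, the other 0.2% glucose. At 30°C to OD600 0.15, then rifampicin (150 μg/ml) plus cephalexin (10 μg/ml) for 2.5 h; DNA content measured by flow cytometry.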
# [3] = Stability of ATP binding of DnaA at 4°, 30° or 42°C, filter retention assay; parameters: species or system E. coli
# Method in brief: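 Purified DnaA (1.9 μM) was loaded with 1 μM [α-32P]ATP in PP-60 buffer for 15 min at 4°C, then held at 4°, 30° or 42°C. Aliquots were withdrawn at timed intervals. Bound nucleotide was measured by retention on nitrocellulose filters and scintillation counting.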
# E. coli MG1655 = test: Growth of wild-type host on overexpression of DnaA; assay type: cell-based; conditions: 30°C, WT host
# [4] = ThermoFluor assay, melting point of DnaA proteins; assay type: physicochemical, E. coli
# [5] = system: E. coli EH3287 (∆dnaA/pgsA^+); test: Subcellular fractionation and immunoblotting of DnaA; assay type: cell-based; conditions: 0.2% arabinose for 90 min
# Method in brief: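 ΔdnaA/pgsA+ cells carrying arabinose-inducible dnaA alleles were grown to OD600 ~0.1, then induced with 0.2% arabinose for 90 min. Lysis used lysozyme (300 μg/ml) plus three freeze-thaw cycles. Cytosol and membranes were separated at 44,000 rpm for 30 min. Membranes were solubilized in octyl-thio-glucoside or CHAPS, recentrifuged and dialysed overnight. Protein levels are relative to wild type, averaged over three biological replicates.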
# [6] = ThermoFluor assay with SUVs composed of DOPG; assay type: physicochemical, E. coli; conditions: ATP-bound form
# Method in brief: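 DnaA (10 μM) was pre-incubated with 5 mM ATP on ice for 15 min, then mixed with DOPG small unilamellar vesicles at the stated concentrations. SYPRO Orange (50× dilution) was added to 50 μl final volume. Fluorescence was recorded from 25° to 95°C at 1 min/°. Tm and −dF/dT came from a variable-slope sigmoidal fit.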
# [7] = 37°C, at least 60 min, not challenged with acidic phospholipids; cited from earlier work
# [8] = 4° and 30°C, with reduced affinity
# [9] = protein 5 μM with ATP 5 mM (Fig. 2)
# [10] = ATP-bound form, protein 10 μM, ATP 5 mM, no SUVs (Fig. 7C)
molecule,measurement,setting,value
B1,reduction in the number of transformants,E. coli EH3827,at least 50 fold
same,formation of higher-order oligomer assemblies,[1],higher-order oligomer assemblies were not formed
same,growth on LB-agar plates,[2],showed growth at 30 °C
same,overreplication / DNA content per cell upon induction of DnaA,E. coli CM742 (dnaA46ts),more extensive
same,retention of bound ATP,[3]; [8],maintained its ATP form
same,growth of the host on induced expression,E. coli MG1655,no growth defect
same,melting point,[4]; [9],49 °C
same,DnaA in OTG-solubilized membrane fraction (immunoblotting),[5],abundant accumulation in the membrane
B2,melting point (peak),[6]; 100 μM DOPG SUVs (Fig. 7E),44 °C
same,retention of bound ATP,"[3]; 4°, 30° and 42°C, up to 60 min",retained ATP at different temperatures comparably
same,ATP-DnaA complex remaining intact,[7],> 90%
same,melting point,[4]; [10],approximately 57 °C
same,melting point,[4]; [9],57 °C
same,DnaA in OTG-solubilized membrane fraction (immunoblotting),[5],retained in the OTG-solubilized membrane fractions
B3,retention of bound ATP,"[3]; 4°, 30° and 42°C, up to 60 min",retained ATP at different temperatures comparably
same,melting point,[4]; [9],no shift
B4,reduction in the number of transformants,E. coli EH3827,at least 50 fold
same,growth on LB-agar plates,[2],showed growth at 30 °C
same,overreplication / DNA content per cell upon induction of DnaA,E. coli CM742 (dnaA46ts),more extensive
same,retention of bound ATP,[3]; [8],maintained its ATP form
same,melting point,[4]; [9],49 °C
B5,melting point,"[4]; Apo form, no ATP",44 °C
B6,melting point,[4]; [9],55 °C
B7,melting point (peak),[6]; 25 μM DOPG SUVs (Fig. 7D),50 °C
same,melting point (peak),[6]; 100 μM DOPG SUVs (Fig. 7E),did not shift further
same,melting point,[4]; [10],54 °C
same,DnaA in OTG-solubilized membrane fraction (immunoblotting),[5],retained in the OTG-solubilized membrane fractions
